Source: PubChem
Compounds with a hit are over-represented: about 1.3% of the library has one in this group of screens.
proCasp3 act = activators of human procaspase-3 D3A mutant, primary screen, biochemical, absorbance, PC-3 D3A mutant, single concentration; Caspase-3 (Homo sapiens), P42574; recombinant procaspase-3 D3A, Ac-DEVD-pNA absorbance 405 nm; activation, % at 8.5 µM; hit rate 0.11% among 330,000;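 active means activation above the mean of all tested compounds plus 3 SD, cut at about 21% in these data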;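 further: 0% = DMSO alone and 100% = DMSO wells spiked with extra 5 µM PC-3 D3A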
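Test system: Procaspase-3 D3A mutant, all three cleavage aspartates alanine | Dosing: Single dose, 8.5 µM nominal compound, 0.8% DMSO | Schedule: 1 h preincubation, 2 h reaction | Technique: 405 nm absorbance of p-nitroaniline, reads at 0 and 120 min | Repeats: One well per compound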
CHT allo act = CHT positive allosteric modulators, primary screen, cell-based, membrane potential dye, choline EC20; High affinity choline transporter 1 (Homo sapiens), Q9GZV3; CHT-expressing cells; hits give high values; LV-AA mutant CHT in HEK293 cells; B-score at 10 µM; hit rate 0.49% among 310,000;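 active means initial fluorescence not abnormally high and integrated response B-score, plate-corrected, over 3 SD above library mean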
Target sequence (Q9GZV3 whole entry, looked up): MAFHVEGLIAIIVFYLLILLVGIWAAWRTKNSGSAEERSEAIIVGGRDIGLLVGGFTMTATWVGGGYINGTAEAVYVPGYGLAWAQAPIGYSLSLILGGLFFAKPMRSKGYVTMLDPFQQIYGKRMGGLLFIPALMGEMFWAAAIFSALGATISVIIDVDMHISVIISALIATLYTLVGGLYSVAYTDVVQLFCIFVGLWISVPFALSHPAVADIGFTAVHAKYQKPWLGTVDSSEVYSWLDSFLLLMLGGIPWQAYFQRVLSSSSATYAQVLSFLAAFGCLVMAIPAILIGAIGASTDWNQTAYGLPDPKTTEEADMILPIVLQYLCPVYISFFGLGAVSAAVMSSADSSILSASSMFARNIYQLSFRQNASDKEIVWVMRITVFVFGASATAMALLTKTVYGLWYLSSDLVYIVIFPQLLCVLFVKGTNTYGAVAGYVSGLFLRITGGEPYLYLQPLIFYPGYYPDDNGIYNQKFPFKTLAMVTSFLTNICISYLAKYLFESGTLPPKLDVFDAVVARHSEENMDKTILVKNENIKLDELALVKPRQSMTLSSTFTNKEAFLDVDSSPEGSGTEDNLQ
proCasp7 act = procaspase-7 activators, primary screen, counter-screen for procaspase-3 activator project, biochemical, absorbance, HTS, human. Caspase-7 (Homo sapiens), P55210. recombinant procaspase-7, Ac-DEVD-pNA absorbance 405 nm; D23A/D198A/D206A triple mutant, cannot self-cleave; scale: DMSO 0, 5 µM enzyme 100. hit rate 0.093% among 330,000. AID 463210, 2010. activation, % at 8.5 µM;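 active means percent activation above the screen-wide mean plus 3 SD, cut at about 25% in these data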
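Assay system: Uncleavable procaspase-7 mutant enzyme / Input: 2 µM procaspase-7 mutant as dispensed / Dosing: single nominal 8.5 µM compound dose, 0.8% DMSO final / Timing: 1 h enzyme–compound preincubation and 2 h substrate reaction, both 25 °C / Detection: p-Nitroaniline absorbance at 405 nm, read at 0 and 120 min / Replication: singlicate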
CHT inh = inhibitors of human choline transporter CHT. High affinity choline transporter 1 (Homo sapiens), Q9GZV3. CHT-expressing cells, membrane potential dye, choline response; hits give low values. B-score at 10 µM. hit rate 0.86% among 310,000;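 active means B-score over 3 SD under the library average, and starting fluorescence ratio not unusually high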;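 further: choline stimulus applied at its EC90 after an EC20 pre-addition; B-score computed on integrated fluorescence ratio after choline addition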
CHT activ conf = CHT activators, confirmation, cell-based, membrane potential dye, duplicate | shares compounds with CHT allo act | CHT-expressing cells, membrane potential dye fluorescence (FDSS); % of choline EC20–EC90 response window; HEK293 expressing CHT LV-AA mutant; choline added at its EC20 | activation, % at 10 µM | hit rate 91% among 2,500;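 active means primary screen active, with duplicate mean activation above negative control mean plus 3 SD, cut at about 11% in these data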
HEK293 MP dye = membrane potential response in parental HEK293 cells, counter-screen for CHT activator project, cell-based, membrane potential dye. shares compounds with CHT allo act. membrane potential dye fluorescence (FDSS); measured after EC20 choline addition. ratio readout change at 10 µM, hits read low. hit rate 62% among 2,500. AID 623908, 2012;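 active means duplicate-averaged ratio beyond 3 SD from buffer wells, up or down, though filed actives are nearly all decreases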
The depositor's hits bear a star.

`COc1cc(-c2noc(C)c2C#Cc2ccc(N)cc2)cc(OC)c1OC` gave proCasp3 act 0, CHT allo act inactive, proCasp7 act 7 and CHT inh inactive.
For CN1C(C(=O)N2CCc3ccccc3C2)=CC(c2ccc(F)cc2)=NS1(=O)=O the results were proCasp3 act 6, CHT allo act 6.7*, proCasp7 act 2, CHT inh inactive, CHT activ conf 13* and HEK293 MP dye inactive.
For CCOc1ccc(OCC)c(S(=O)(=O)NCc2ccccc2)c1 the results were proCasp3 act -5, CHT allo act inactive, proCasp7 act 13 and CHT inh inactive.
Screening CC[C@]1(C(=O)OC)[C@H]2C(=O)N(Cc3ccccc3)C(=O)[C@H]2[C@H]2CN=C(SCC(=O)c3ccccc3)N21 returned proCasp3 act -10 and proCasp7 act -29.
For Cc1c(C)n(Cc2ccccc2)c2ncnc(NCCCN(C)C)c12 the results were proCasp3 act 10, CHT allo act inactive, proCasp7 act -4, CHT inh inactive, CHT activ conf 26* and HEK293 MP dye -39*.
Screening Cc1cc(NC(=O)CCC2CCCCC2)no1 returned proCasp3 act -3, CHT allo act inactive, proCasp7 act -2 and CHT inh inactive.
O=C(N/N=C/c1cc(Cl)cc([N+](=O)[O-])c1O)C1CC1 was read as proCasp3 act 4, CHT allo act inactive, proCasp7 act -10 and CHT inh inactive.
CCc1nn(CCCC(=O)N2CCN(c3cccc(C)c3C)CC2)c(=O)c2cc3occc3n12 was read as proCasp3 act -1, CHT allo act inactive, proCasp7 act 1 and CHT inh inactive.
`Cc1cccn2c(=O)c3cc(C(=O)NC4CCCC4)c(=N)n(CCc4ccccc4)c3nc12` gave proCasp3 act -7, CHT allo act inactive, proCasp7 act -6, CHT inh inactive, CHT activ conf 10 and HEK293 MP dye -29*.
Cc1cc(N2CCN(CC(O)C(F)(F)F)CC2)c2ccccc2n1 (stereo unspecified) was read as proCasp3 act -8, CHT allo act inactive, proCasp7 act 2, CHT inh inactive, CHT activ conf 72* and HEK293 MP dye -72*.
Screening CCC(C)(C)NC(=O)C(c1ccccc1)N(Cc1cccs1)C(=O)Cn1nnc2ccccc21 (stereo unspecified) returned proCasp3 act 7, CHT allo act inactive, proCasp7 act 15, CHT inh inactive, CHT activ conf 19* and HEK293 MP dye inactive.
`Cc1c(C(=O)N/N=C/c2cccnc2)nnn1-c1nonc1N` gave proCasp3 act -9, CHT allo act inactive, proCasp7 act 1, CHT inh inactive, CHT activ conf 31* and HEK293 MP dye -45*.
Oc1ccc(N2CCN(c3ccnc4cc(Cl)ccc34)CC2)cc1 was read as proCasp3 act -7, CHT allo act inactive, proCasp7 act -30 and CHT inh inactive.
Screening COc1cccc(/C=N/n2cncn2)c1OCC#N returned proCasp3 act 5, CHT allo act 6.4*, proCasp7 act 9, CHT inh inactive, CHT activ conf 3 and HEK293 MP dye inactive.
Screening O=C(O)C1CCC(N2C(=O)c3c(Cl)c(Cl)c(Cl)c(Cl)c3C2=O)CC1 (stereo unspecified) returned proCasp3 act 9, CHT allo act inactive, proCasp7 act 3 and CHT inh inactive.
c1ccc(C[n+]2csc3ccccc32)cc1 was read as proCasp3 act -21, CHT allo act inactive, proCasp7 act -25 and CHT inh inactive.
Screening c1cncc(Nc2nc(-c3ccncc3)cs2)c1 returned proCasp3 act -10, CHT allo act 7.5*, proCasp7 act -4, CHT inh inactive, CHT activ conf 46* and HEK293 MP dye -49*.
For CCc1nn(C(C)C(=O)NCc2cccc(Cl)c2)c(=O)c2cc3occc3n12 (stereo unspecified) the results were proCasp3 act 13, CHT allo act inactive, proCasp7 act -2 and CHT inh inactive.
Screening CCCn1c2c(c(=N)c3c1CCC3)CCC2 returned proCasp3 act 5, CHT allo act 6.6*, proCasp7 act -4, CHT inh inactive, CHT activ conf 59* and HEK293 MP dye -52*.
For CCOc1ccc(-n2c(SCC(N)=O)nc3sc4c(c3c2=O)CCN(C)C4)cc1 the results were proCasp3 act -2, CHT allo act inactive, proCasp7 act 4, CHT inh inactive, CHT activ conf 38* and HEK293 MP dye -33*.
COc1cc(CC(=O)OCC(=O)NCc2ccco2)cc(OC)c1OC was read as proCasp3 act 5 and proCasp7 act -5.
`COc1cc(-c2noc(C)c2/C=C/c2ccc(N)cc2)cc(OC)c1OC` gave proCasp3 act -1, CHT allo act 10*, proCasp7 act 2, CHT inh inactive, CHT activ conf 42* and HEK293 MP dye inactive.
`O=C(c1cc([N+](=O)[O-])ccc1N1CCCCC1)N1CCc2ccccc21` gave proCasp3 act 2, CHT allo act inactive, proCasp7 act -14, CHT inh inactive, CHT activ conf 35* and HEK293 MP dye inactive.
For Nc1nc(N2CCN(c3ccccn3)CC2)nc2ccccc12 the results were proCasp3 act 8, CHT allo act inactive, proCasp7 act 8, CHT inh inactive, CHT activ conf 26* and HEK293 MP dye -42*.
Cc1c(CCOC(=O)CC23CC4CC(CC(C4)C2)C3)sc[n+]1CC(=O)c1ccccc1 was read as proCasp3 act 3, CHT allo act inactive, proCasp7 act 7, CHT inh inactive, CHT activ conf 45* and HEK293 MP dye inactive.
For CC(NC(=S)NC(=O)c1ccccc1Br)c1ccccc1 (stereo unspecified) the results were proCasp3 act -10, CHT allo act inactive, proCasp7 act -6 and CHT inh inactive.
CCC(C)NC(=O)c1ccc(NC(=O)C2=C(C)OCCS2)cc1 (stereo unspecified) was read as proCasp3 act -7, CHT allo act inactive, proCasp7 act -5 and CHT inh inactive.
For S=c1[nH]c2ccc(Cl)cc2[nH]1 the results were proCasp3 act -14, CHT allo act inactive, proCasp7 act -4 and CHT inh inactive.
C=CCN1C(=O)C(CC(=O)NCC)SC1=Nc1ccccc1OC (stereo unspecified) was read as proCasp3 act -1, CHT allo act inactive, proCasp7 act -1 and CHT inh inactive.
